Experimental findings from publication PMC5003403 (Clinical breast cancer, 2012) are described below.

In data set [1] the test system is serum IGFBP-3 (IGF-binding protein 3). In words: Serum IGFBP-3 levels. The data set is classed as in vivo, human. As to conditions: Day 7 (exemestane alone); mean ± SD; n 22. The procedure, abridged: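 Serum was taken at baseline, after 1 week of single-agent oral exemestane 25 mg daily (day 7), and at day 120 (±7). About 5 mL venous blood went into serum separator tubes, clotted for at least 30 min and was centrifuged at 3000 rpm for 10 min. Serum was frozen at −70°C until assay. Day differences were tested by repeated-measures ANOVA.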

Data set [2] deals with serum IGF-1 (insulin-like growth factor 1). In words: Serum IGF-1 levels. The data set is classed as in vivo, human. Conditions: Day 7 (exemestane alone); mean ± SD; n 23.
The format of data set [3] is in vivo. As to conditions: human, plasma, oral, 25 mg. The method in brief: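 Nine patients took oral 25 mg daily with food from day 1, adding intramuscular 250 mg fulvestrant from day 8 every 28 ± 5 days. Plasma was sampled over 24 h after the day-7 dose and again after about 120 ± 7 days of combination. Samples went into prechilled heparinised tubes on ice, spun at 1000–1200g for 10–15 min at 4°C and held at about −70°C. LC-MS/MS, LLOQ 0.1 ng/mL. Noncompartmental analysis: Cmax by inspection, AUC by linear trapezoid, t1/2 = 0.693/λz.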

In data set [1], `C=C1C[C@@H]2[C@H](CC[C@]3(C)C(=O)CC[C@@H]23)[C@@]2(C)C=CC(=O)C=C12` [Exemestane] yielded an IGFBP-3 serum level of 5273 ± 1372 ng/mL. Besides, the IGF-1 serum level in data set [2] turned out to be 141 ± 55.1 ng/mL. Moreover, in data set [3], the AUC(0-t) was found to be 61.7 ± 17.1 ng·h/mL, the Cmax was 20.1 ± 7.7 ng/mL and the half-life was 7.94 ± 1.32 h.
